# Measured values from different studies.
# Lines come from different studies, so protocols differ.
# Target: Rhodopsin kinase GRK7 (GRK7, Homo sapiens, UniProt Q8WTQ7)
# One construct used (Q8WTQ7 1-553): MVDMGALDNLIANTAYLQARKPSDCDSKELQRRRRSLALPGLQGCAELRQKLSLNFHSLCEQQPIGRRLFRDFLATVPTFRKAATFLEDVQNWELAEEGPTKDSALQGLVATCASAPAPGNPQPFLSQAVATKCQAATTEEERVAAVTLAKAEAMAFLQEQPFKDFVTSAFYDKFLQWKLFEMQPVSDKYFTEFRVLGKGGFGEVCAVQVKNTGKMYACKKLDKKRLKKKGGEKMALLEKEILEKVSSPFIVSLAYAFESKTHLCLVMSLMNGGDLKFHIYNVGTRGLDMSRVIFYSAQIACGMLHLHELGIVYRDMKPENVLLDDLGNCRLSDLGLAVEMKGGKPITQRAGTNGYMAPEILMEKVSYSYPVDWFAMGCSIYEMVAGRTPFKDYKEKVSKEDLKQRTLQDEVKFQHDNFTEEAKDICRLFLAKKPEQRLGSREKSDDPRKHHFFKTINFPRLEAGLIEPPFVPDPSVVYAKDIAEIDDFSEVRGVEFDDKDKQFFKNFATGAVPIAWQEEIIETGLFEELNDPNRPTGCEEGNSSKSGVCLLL
Structure (SMILES),test,conditions,remaining binding [%]
C[C@H]1CCN(c2nccc(-c3cnn4ncccc34)n2)C1,binding,1 µM,78
CCC(=O)N[C@@H]1CC[C@H](C(=O)N(C)c2ccc(-c3nc4ccccc4o3)cc2)C1,"cell-free assay, competition with immobilised ligand",1 µM,93
C=CC(=O)N1CCC(C(=O)NCC(=O)N2CCN(c3nc(-c4cnc(N)nc4C(F)F)nc(N4CCOCC4)n3)CC2)CC1,"binding, competition with immobilised ligand",1 µM,87
O=C(NCc1ncc(C(F)(F)F)cc1Cl)c1ccc2c(c1)C1(CCS(=O)(=O)CC1)[C@H](C1CC1)N2S(=O)(=O)c1ccc(F)cc1,"cell-free assay, competition with immobilised ligand",1 µM,80
CCN1CCN(Cc2ccc(C(=O)Nc3ccc(C)c(Oc4ccc5c(c4)CC(=O)N5)c3)cc2C(F)(F)F)CC1,"binding, competition with immobilised ligand",1 µM,100
O=C(NCCCC1CCCCC1)c1ccc(CNC(=O)c2cnn(-c3ccccc3)c2C(F)(F)F)cc1,"cell-free assay, competition with immobilised ligand",0.1 µM,100
O=C(c1ccc(Nc2ncc(Cl)c(-c3cc4ccccc4s3)n2)cc1)N1CCC(N2CCCC2)CC1,"binding, competition with immobilised ligand",1 µM,56
CNC(=O)[C@@H]1CC[C@@H](n2c(-c3ccc4cnccc4c3)nc3ccc(C(=O)NCc4cccc(C(N)=O)c4)cc32)C1,"binding, competition with immobilised ligand",1 µM,100
Cc1cnn2ncc(-c3ccnc(N(C)C)n3)c2c1,binding,1 µM,84
FC(F)(F)c1ccc2c(c1)nc(-c1cccnc1)n2C1CC1,"cell-free assay, competition with immobilised ligand",1 µM,81
CN(CCCC(F)(F)F)c1nccc(-c2cnn3ncccc23)n1,binding,1 µM,93
COc1cc(-c2cn(C3CCc4ccccc4N(CC(F)(F)F)C3=O)nn2)ccc1-n1ccc(C)n1 (stereo not shown),"cell-free assay, competition with immobilised ligand",1 µM,87
COc1cnc(Nc2cccc(S(N)(=O)=O)c2)nc1N1CCN(c2ccccc2)CC1,"binding, competition with immobilised ligand",1 µM,58
O=C(NCCCN1CCOCC1)c1ccc(Nc2nccc(-c3cc4ccccc4s3)n2)cc1,"binding, competition with immobilised ligand",1 µM,100
CN(C)c1nccc(-c2cnc3ncccn23)n1,binding,1 µM,41
O=C(Nc1c[nH]nc1C(=O)NC1CCNCC1)c1cc(F)cc(F)c1,"binding, competition with immobilised ligand",1 µM,84
O=C(Nc1ccc(Oc2ccc(F)cc2)cc1)N1CCc2ncccc2[C@H]1c1ccc(F)cc1,"cell-free assay, competition with immobilised ligand",1 µM,100
N[C@H]1CCN(c2nccc(-c3cnn4ncccc34)n2)C1,binding,1 µM,100
O=C(c1ccc(Nc2ncc(Cl)c(-c3ccc(Cl)s3)n2)cc1)N1CCC(N2CCCC2)CC1,"binding, competition with immobilised ligand",1 µM,84
O=S(=O)(NC1CCC(c2cc(F)ccc2F)(S(=O)(=O)c2ccc(Cl)cc2)CC1)C(F)(F)F (stereo not shown),"cell-free assay, competition with immobilised ligand",1 µM,100
FC(F)(F)Oc1cccc(-c2cnc3ccc(-c4ccncc4)nn23)c1,"cell-free assay, competition with immobilised ligand",5 µM,24
CN(C)c1ncc(F)c(-c2cnn3ncccc23)n1,binding,1 µM,100
